HIV_Rev-RRE_inh – disrupts HIV-1 Rev binding to RRE RNA. inhibition, % at 8 µM. P05866. Rev peptide-RRE RNA binding, FRET. hit rate 0.79% among 97,000;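 active = inhibition above the screen-wide mean plus 3 SD, cut at about 35% in these data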;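 note: 0% = median DMSO wells and 100% = median Neomycin B control wells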
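Assay system: Labelled RRE RNA duplex and labelled Rev peptide | Times: 5 min preincubation and 15 min binding, 25 °C | Detection: FRET, ex 480 nm, em 540 and 671 nm | Evaluation: % inhibition of FRET ratio versus controls | Benchmarks: DMSO wells as 0% and neomycin B wells as 100% inhibition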
PLK1_kinase_inh – PLK1 (human) kinase inhibition; P53350; recombinant PLK1 kinase, TR-FRET peptide phosphorylation; hit rate 0.53% among 97,000; AID 619; inhibition, % at 10 µM;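 active = inhibition of 50% or more in the single-concentration screen; inactive = inhibition below 50%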;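 note: 0% = DMSO max control and 100% = H-89 dihydrochloride min control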
PLK1_PBD_inh – Plk1 (human) PBD binding inhibition; P53350; Plk1 PBD phosphopeptide binding, fluorescence polarization; inhibition, %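 (tested at about 20 µM)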; hit rate 0.13% among 97,000; AID 693; in the data active = inhibition above about 34%, passing the limit was not always enough
EphB4_ephrin_blk – blocks human EphB4 binding to ephrin-B2. P54760. EphB4 LBD / TNYL-RAW-Alexa532 peptide, fluorescence polarization. inhibition, % at 7 µM. hit rate 0.15% among 97,000. AID 720;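 active = inhibition above the screen-wide mean inhibition plus 3 SD, cut at about 15% in these data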;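 note: 0% = DMSO wells and 100% = excess unlabeled TNYL-RAW peptide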
Target sequence (P54760 whole entry, looked up, the tested form may be a part): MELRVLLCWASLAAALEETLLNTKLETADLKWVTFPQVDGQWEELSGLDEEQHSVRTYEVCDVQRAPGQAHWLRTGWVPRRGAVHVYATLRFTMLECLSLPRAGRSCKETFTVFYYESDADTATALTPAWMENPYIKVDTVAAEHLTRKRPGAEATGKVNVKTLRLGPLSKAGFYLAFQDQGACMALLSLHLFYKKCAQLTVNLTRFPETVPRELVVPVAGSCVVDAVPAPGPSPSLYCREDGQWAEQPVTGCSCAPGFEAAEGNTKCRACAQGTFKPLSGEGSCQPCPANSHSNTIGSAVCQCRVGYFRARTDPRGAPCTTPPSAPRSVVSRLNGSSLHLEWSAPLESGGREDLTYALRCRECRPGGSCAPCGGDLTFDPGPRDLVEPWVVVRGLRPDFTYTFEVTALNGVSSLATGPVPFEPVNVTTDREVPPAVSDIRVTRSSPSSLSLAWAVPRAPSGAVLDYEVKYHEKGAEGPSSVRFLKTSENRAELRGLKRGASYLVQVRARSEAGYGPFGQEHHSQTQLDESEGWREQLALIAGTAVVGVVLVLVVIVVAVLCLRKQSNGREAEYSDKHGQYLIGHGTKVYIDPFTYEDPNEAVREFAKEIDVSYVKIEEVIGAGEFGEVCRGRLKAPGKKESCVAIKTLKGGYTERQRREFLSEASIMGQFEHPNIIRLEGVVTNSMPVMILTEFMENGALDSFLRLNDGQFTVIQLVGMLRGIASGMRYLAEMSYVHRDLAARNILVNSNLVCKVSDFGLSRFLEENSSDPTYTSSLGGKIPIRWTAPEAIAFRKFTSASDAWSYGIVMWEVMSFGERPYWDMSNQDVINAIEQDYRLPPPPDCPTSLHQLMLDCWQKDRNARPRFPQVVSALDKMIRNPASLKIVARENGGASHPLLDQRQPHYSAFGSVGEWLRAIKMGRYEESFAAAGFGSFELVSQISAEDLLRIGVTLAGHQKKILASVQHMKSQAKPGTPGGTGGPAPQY
PTPN22_act – activators of human LYP (PTPN22) phosphatase | hit rate 0.11% among 96,000 | recombinant LYP, DiFMUP fluorescence; 0 = plate median, 100 = signal doubled | activation, % at 2 µM | Q9Y2R2;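 active = activation at 2 µM above a set limit, the mean plus 5 SD, cut at about 37% in these data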
LYP_inh_2 – LYP (human) phosphatase inhibition; recombinant LYP catalytic domain, DiFMUP fluorescence; inhibition, % at 2 µM; hit rate 0.21% among 96,000;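 active = inhibition at 2 µM at or above a set limit, the screen mean plus 3 SD, cut at about 24% in these data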;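 note: 0% = DMSO with enzyme and 100% = enzyme fully blocked by orthovanadate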
PBD_redox_DR – counter-screen for Plk1 PBD inhibitors: redox cycling H2O2 generation; 120 tested, under 10 active; shares compounds with PLK1_PBD_inh; DTT; EC50, µM
PTPN22_act_conf – confirmation of human LYP phosphatase activators. shares compounds with PTPN22_act. Recombinant LYP, DIFMUP fluorescence, activation; zero set by plate's median compound well. activation, % at 2 µM. 100 tested, under 10 active. AID 1031
* marks the source's active call; other numbers are inactive results; · = not tested or not shown; [ ] = remark or other dose. Sampled rows, rich in hits. Any-hit rate of the full collection: about 1.8%. Unless noted, the rule behind the calls is not given here.

SMILES HIV_Rev-RRE_inh PLK1_kinase_inh PLK1_PBD_inh EphB4_ephrin_blk PTPN22_act LYP_inh_2 PBD_redox_DR others
COc1cc(CN2CCN(c3cc(C)ccc3C)CC2)ccc1O 1 -13 12 -3 7 -11 ·
CCOC(=O)c1ccc(NC(=O)c2c(O)[nH]c(=O)[nH]c2=O)cc1 140*[fluorescence_artefact?] 9 59* -2 -8 6 >50
C#CCNc1ccncc1S(=O)(=O)NC(=O)NC(C)C 9 -8 15 2 6 -7 ·
Cc1nc2c(=O)n(C)c(=O)nc-2n(C)n1 7 -12 116* 0 -33 32* 1.6*
CC(C)CCC1(CN2CCCC2=O)C(=O)NC(=O)NC1=O 2 -4 -21 -2 39* -36 · PTPN22_act_conf=5

Screening data: PubChem, several laboratories
